According to ChEMBL document CHEMBL3526013, “Cannabinoid type 1 receptor antagonists modulate transport activity of multidrug resistance-associated proteins MRP1, MRP2, MRP3, and MRP4” (Drug Metab Dispos, 2011):

Tests used:
[1] = target: T1, ATP-binding cassette sub-family C member 2 (Homo sapiens, UniProt Q92887); assay: Induction of MRP2-mediated E2-17betaG transport in human MRP2 expressing HEK293 cells at 7 uM during 5 mins; assay type: ADME, cell-based; details: hek293, 5 min
In short: (§1)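 Inside-out membrane vesicles from HEK293 cells transduced with MRP baculovirus (5 mM butyrate at 24 h, harvested day 3). Reaction: 7.5 µg vesicles in TS buffer pH 7.4 with 4 mM ATP, 10 mM MgCl2 and [3H]E2-17βG, 37°C for 5 min. E2-17βG was 0.16 µM (MRP1), 20 µM (MRP2) or 0.12 µM (MRP4). Uptake was read by rapid filtration and scintillation counting. ATP-dependent uptake was taken as ATP minus AMP values, with drug-free uptake set at 100%. Nominal 10 or 100 µM antagonist; actual concentration measured by LC-MS/MS. Three independent experiments.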

[2] = Retention time of the compound by LC-MS/MS method; assay type: physicochemical
In short: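 Reaction mix without radiolabel, AMP condition, with 7.5 μg eYFP vesicles. Supernatant after 16,000–20,000g spin diluted in 50% acetonitrile/0.1% TFA. Gradient of 0.1% TFA water/acetonitrile, 50→90% B over 5 min. Electrospray triple quadrupole. Duplicates, at least three experiments.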

[3] = target: T2, ATP-binding cassette sub-family C member 4 (Homo sapiens, UniProt O15439); assay: Inhibition of MRP4-mediated E2-17betaG transport in human MRP4 expressing HEK293 cells at 7 uM during 5 mins; assay type: ADME, cell-based; details: hek293, 5 min; in short: as §1
T2 sequence (O15439 whole entry): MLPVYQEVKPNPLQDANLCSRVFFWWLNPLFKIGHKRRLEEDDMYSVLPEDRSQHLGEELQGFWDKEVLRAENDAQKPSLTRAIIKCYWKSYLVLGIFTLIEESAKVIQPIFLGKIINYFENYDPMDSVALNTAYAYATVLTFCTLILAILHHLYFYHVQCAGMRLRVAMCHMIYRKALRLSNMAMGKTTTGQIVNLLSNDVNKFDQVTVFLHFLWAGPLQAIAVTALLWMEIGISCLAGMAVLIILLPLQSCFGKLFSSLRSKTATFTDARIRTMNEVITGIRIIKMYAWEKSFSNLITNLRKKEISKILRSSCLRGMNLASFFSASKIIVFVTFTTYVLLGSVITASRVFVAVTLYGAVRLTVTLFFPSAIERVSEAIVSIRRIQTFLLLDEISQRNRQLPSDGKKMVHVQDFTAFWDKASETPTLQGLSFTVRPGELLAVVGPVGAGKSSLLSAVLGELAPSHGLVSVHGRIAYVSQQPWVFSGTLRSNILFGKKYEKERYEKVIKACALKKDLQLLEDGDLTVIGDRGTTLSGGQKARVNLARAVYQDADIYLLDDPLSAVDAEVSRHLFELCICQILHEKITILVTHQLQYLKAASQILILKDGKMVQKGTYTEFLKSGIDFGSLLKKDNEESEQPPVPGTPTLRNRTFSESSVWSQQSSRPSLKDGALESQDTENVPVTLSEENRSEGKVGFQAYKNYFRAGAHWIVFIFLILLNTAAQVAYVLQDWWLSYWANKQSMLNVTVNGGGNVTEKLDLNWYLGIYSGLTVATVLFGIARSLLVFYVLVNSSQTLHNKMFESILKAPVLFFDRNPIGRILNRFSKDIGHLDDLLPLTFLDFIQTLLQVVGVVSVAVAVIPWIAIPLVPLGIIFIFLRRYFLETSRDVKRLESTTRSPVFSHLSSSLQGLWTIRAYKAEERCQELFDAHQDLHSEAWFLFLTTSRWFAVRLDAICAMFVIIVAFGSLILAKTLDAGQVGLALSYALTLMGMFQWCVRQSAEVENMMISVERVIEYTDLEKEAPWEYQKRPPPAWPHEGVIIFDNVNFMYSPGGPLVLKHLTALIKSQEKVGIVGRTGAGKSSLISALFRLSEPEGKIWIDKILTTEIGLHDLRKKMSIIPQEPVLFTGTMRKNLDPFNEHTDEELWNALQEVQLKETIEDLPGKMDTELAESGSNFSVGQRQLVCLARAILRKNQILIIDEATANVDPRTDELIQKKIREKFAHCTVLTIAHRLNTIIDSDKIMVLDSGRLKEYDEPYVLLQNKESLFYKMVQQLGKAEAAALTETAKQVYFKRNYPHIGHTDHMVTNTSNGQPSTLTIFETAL

Rattus norvegicus = assay: Attenuation of CP55940-induced hypotension in iv dosed rat; assay type: functional
In short: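 Male normotensive anaesthetized Wistar rats; antagonist given i.v. at several doses (n=2 per dose) 10 min before CP55,940 0.1 mg/kg i.v. Hypotension develops within 1 min; lowest blood pressure taken as the hypotensive effect. ED50 is the dose inhibiting the CP55,940 hypotensive effect by 50%, calculated from the linear part of the percentage dose-response curve.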

[4] = target: T3, Multidrug resistance-associated protein 1 (Homo sapiens, UniProt P33527); assay: Inhibition of MRP1-mediated E2-17betaG transport in human MRP1 expressing HEK293 cells at 7 uM during 5 mins; assay type: ADME, cell-based; details: hek293, 5 min; in short: as §1
[5] = target: T2, ATP-binding cassette sub-family C member 4; assay: (§2) Inhibition of MRP4-mediated E2-17betaG transport in human MRP4 expressing HEK293 cells at 12 uM during 5 mins; assay type: ADME, cell-based; details: hek293, 5 min, 12 µM
In short: (§3)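 MRP4-expressing HEK293 inside-out vesicles (baculovirus transduction). 7.5 μg protein with 4 mM ATP, 10 mM MgCl2 in TS buffer and 0.12 μM [3H]E2-17βG, 5 min at 37°C. Filter-bound radioactivity counted; AMP control subtracted for ATP-dependent uptake. Nominal 10/100 μM antagonist, actual concentrations by LC-MS/MS. Percent of untreated, three independent experiments.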

[6] = target: T1, ATP-binding cassette sub-family C member 2; assay: Induction of MRP2-mediated E2-17betaG transport in human MRP2 expressing HEK293 cells at 12 uM during 5 mins; assay type: ADME, cell-based; details: hek293, 5 min
In short: (§4)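 Inside-out membrane vesicles from HEK293 cells transduced with MRP2 baculovirus (sodium butyrate 5 mM added at 24 h, harvested day 3). 7.5 μg vesicles in TS buffer (pH 7.4) with 4 mM ATP, 10 mM MgCl2, 20 μM [3H]E2-17βG, 5 min at 37°C. Rapid filtration and scintillation counting; AMP values subtracted. Nominal 10 and 100 μM antagonist, actual levels measured by LC-MS/MS. Untreated set at 100%. Three independent experiments.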

[7] = target: T3, Multidrug resistance-associated protein 1; assay: (§5) Inhibition of MRP1-mediated E2-17betaG transport in human MRP1 expressing HEK293 cells at 12 uM during 5 mins; assay type: ADME, cell-based; details: hek293, 5 min, 12 µM
In short: (§6)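 Inside-out membrane vesicles from MRP1-baculovirus-transduced HEK293 cells. 7.5 μg vesicles in TS buffer, 4 mM ATP, 10 mM MgCl2, 0.16 μM [3H]E2-17βG, 5 min at 37°C. Stopped on ice, then rapid filtration and scintillation counting. ATP minus AMP uptake taken as net. Nominal 10 or 100 μM antagonist, actual levels by LC-MS/MS. Expressed as % of untreated. Three independent experiments.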

[8] = target: T2, ATP-binding cassette sub-family C member 4; assay: Inhibition of MRP4-mediated E2-17betaG transport in human MRP4 expressing HEK293 cells at 1 to 3 uM during 5 mins; assay type: ADME, cell-based; details: hek293, 5 min; in short: as §3
[9] = target: T3, Multidrug resistance-associated protein 1; assay: Inhibition of MRP1-mediated E2-17betaG transport in human MRP1 expressing HEK293 cells at 1 to 3 uM during 5 mins; assay type: ADME, cell-based; details: hek293, 5 min; in short: as §6
[10] = target: ATP-binding cassette sub-family C member 3 (Homo sapiens, UniProt O15438); assay: Inhibition of MRP3-mediated E2-17betaG transport in human MRP3 expressing HEK293 cells in presence of 15 uM E2-17betaG; assay type: ADME, cell-based
In short: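 Vesicles from MRP3-transduced HEK293 cells. 7.5 μg in TS buffer with 4 mM ATP and 10 mM MgCl2, substrate [3H]E2-17βG at 15 μM, with antagonists at high concentrations. Incubated at 37°C, filtered and counted. ATP-dependent uptake calculated by AMP subtraction.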

[11] = target: T2, ATP-binding cassette sub-family C member 4; assay: Noncompetitive inhibition of MRP4-mediated E2-17betaG transport in human MRP4 expressing HEK293 cells by Dixon plot; assay type: ADME, cell-based
[12] = target: T1, ATP-binding cassette sub-family C member 2; assay: Induction of MRP2-mediated E2-17betaG transport in human MRP2 expressing HEK293 cells at 0.7 to 1.3 uM during 5 mins; assay type: ADME, cell-based; details: hek293, 5 min; in short: as §4
[13] = target: T1, ATP-binding cassette sub-family C member 2; assay: Induction of MRP2-mediated E2-17betaG transport in human MRP2 expressing HEK293 cells at 1 to 3 uM during 5 mins; assay type: ADME, cell-based; details: hek293, 5 min; in short: as §4
[14] = target: T2, ATP-binding cassette sub-family C member 4; assay: Inhibition of MRP4-mediated E2-17betaG transport in human MRP4 expressing HEK293 cells in presence of 0.1 to 1 uM E2-17betaG
[15] = target: T3, Multidrug resistance-associated protein 1; assay: Inhibition of MRP1-mediated E2-17betaG transport in human MRP1 expressing HEK293 cells in presence of 0.16 to 5 uM E2-17betaG
MRP4 (ABCC4) = target: T4, MRP4 (ABCC4) (Homo sapiens, UniProt O15439); assay: as §2; assay type: ADME, cell-based; details: probe E2-17betaG; in short: as §3
T4 sequence (O15439 whole entry): T2 sequence (O15439 whole entry)

MRP1 (ABCC1) = MRP1 (ABCC1) (Homo sapiens, UniProt P33527); assay: as §5; assay type: ADME, cell-based; details: probe E2-17betaG; in short: as §6
Sequence of MRP1 (ABCC1) (P33527 whole entry): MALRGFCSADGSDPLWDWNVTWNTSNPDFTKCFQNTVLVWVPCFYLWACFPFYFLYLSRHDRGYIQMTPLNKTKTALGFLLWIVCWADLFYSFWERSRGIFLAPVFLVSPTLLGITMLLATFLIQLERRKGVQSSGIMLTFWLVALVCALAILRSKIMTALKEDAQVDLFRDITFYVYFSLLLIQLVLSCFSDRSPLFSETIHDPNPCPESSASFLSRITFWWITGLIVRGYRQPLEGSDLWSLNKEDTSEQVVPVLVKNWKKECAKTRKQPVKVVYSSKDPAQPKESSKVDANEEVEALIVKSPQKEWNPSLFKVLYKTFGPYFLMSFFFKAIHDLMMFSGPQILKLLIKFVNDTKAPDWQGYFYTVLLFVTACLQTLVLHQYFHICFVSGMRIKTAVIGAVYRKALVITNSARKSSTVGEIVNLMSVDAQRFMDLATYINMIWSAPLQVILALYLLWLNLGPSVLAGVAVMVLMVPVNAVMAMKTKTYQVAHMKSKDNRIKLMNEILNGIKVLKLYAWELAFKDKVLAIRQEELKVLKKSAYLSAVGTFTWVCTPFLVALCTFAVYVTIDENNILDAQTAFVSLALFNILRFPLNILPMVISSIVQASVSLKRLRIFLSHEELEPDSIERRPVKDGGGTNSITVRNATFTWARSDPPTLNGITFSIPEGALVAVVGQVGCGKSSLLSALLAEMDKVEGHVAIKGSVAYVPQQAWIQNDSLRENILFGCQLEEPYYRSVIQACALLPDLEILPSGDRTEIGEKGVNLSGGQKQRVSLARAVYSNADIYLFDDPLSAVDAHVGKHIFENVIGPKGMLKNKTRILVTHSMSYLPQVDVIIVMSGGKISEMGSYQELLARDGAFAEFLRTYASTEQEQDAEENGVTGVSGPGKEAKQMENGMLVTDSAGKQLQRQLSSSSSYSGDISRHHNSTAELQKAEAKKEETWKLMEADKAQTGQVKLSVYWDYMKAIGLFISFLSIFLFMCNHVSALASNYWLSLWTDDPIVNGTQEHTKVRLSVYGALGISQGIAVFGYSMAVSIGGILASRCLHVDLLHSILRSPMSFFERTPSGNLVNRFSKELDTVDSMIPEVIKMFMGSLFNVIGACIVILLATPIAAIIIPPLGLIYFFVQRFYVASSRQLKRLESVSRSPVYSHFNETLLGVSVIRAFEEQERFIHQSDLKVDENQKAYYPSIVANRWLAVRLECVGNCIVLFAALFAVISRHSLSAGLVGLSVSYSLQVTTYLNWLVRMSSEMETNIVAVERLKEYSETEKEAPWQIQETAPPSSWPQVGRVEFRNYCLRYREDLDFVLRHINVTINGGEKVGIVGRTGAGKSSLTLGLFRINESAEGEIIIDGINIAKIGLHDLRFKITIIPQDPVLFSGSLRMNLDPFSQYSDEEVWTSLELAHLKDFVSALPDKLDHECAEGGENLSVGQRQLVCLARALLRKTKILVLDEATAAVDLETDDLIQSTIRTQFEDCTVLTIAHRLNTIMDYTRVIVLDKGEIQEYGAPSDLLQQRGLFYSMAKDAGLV

T1 sequence (Q92887 whole entry): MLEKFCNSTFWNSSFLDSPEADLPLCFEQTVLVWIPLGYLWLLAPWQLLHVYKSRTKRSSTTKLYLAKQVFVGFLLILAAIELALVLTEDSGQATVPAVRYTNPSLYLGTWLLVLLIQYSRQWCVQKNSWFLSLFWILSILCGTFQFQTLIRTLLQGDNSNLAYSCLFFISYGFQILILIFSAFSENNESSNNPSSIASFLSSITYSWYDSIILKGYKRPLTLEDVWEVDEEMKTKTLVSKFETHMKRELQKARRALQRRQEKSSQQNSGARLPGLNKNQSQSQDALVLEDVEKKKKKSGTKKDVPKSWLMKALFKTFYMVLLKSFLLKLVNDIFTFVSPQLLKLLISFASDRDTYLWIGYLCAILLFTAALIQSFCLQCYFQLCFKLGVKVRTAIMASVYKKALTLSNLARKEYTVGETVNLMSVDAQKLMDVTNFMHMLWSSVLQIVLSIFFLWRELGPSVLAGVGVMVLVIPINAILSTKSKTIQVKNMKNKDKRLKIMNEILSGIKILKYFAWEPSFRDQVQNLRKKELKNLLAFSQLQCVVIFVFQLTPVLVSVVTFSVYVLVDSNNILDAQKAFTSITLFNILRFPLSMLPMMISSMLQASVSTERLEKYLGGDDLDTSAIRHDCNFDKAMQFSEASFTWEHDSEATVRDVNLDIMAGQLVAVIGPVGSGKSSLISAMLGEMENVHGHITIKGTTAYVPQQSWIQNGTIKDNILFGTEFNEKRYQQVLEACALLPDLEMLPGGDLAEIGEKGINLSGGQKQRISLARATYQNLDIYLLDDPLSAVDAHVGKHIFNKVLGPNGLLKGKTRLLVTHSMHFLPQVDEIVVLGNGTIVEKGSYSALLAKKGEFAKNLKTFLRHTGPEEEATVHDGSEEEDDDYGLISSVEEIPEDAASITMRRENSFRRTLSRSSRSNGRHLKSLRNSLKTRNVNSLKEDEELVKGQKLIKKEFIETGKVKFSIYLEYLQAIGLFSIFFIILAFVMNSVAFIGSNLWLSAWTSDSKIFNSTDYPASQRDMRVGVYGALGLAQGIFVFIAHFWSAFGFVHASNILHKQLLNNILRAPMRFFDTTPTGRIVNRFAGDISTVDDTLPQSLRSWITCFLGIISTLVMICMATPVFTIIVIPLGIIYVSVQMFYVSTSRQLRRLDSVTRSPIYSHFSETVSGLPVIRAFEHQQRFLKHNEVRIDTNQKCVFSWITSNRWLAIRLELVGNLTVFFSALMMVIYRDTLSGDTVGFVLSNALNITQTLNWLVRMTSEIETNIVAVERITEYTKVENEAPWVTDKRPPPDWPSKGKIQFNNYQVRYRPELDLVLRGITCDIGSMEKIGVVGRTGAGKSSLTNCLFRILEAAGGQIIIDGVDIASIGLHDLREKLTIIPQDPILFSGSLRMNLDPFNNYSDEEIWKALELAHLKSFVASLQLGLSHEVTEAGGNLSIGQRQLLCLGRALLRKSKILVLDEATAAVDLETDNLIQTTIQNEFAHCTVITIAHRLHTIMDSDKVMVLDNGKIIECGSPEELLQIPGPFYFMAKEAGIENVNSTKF
T3 sequence (P33527 whole entry): as the sequence (P33527 whole entry) above
Sequence of ATP-binding cassette sub-family C member 3 (O15438 whole entry): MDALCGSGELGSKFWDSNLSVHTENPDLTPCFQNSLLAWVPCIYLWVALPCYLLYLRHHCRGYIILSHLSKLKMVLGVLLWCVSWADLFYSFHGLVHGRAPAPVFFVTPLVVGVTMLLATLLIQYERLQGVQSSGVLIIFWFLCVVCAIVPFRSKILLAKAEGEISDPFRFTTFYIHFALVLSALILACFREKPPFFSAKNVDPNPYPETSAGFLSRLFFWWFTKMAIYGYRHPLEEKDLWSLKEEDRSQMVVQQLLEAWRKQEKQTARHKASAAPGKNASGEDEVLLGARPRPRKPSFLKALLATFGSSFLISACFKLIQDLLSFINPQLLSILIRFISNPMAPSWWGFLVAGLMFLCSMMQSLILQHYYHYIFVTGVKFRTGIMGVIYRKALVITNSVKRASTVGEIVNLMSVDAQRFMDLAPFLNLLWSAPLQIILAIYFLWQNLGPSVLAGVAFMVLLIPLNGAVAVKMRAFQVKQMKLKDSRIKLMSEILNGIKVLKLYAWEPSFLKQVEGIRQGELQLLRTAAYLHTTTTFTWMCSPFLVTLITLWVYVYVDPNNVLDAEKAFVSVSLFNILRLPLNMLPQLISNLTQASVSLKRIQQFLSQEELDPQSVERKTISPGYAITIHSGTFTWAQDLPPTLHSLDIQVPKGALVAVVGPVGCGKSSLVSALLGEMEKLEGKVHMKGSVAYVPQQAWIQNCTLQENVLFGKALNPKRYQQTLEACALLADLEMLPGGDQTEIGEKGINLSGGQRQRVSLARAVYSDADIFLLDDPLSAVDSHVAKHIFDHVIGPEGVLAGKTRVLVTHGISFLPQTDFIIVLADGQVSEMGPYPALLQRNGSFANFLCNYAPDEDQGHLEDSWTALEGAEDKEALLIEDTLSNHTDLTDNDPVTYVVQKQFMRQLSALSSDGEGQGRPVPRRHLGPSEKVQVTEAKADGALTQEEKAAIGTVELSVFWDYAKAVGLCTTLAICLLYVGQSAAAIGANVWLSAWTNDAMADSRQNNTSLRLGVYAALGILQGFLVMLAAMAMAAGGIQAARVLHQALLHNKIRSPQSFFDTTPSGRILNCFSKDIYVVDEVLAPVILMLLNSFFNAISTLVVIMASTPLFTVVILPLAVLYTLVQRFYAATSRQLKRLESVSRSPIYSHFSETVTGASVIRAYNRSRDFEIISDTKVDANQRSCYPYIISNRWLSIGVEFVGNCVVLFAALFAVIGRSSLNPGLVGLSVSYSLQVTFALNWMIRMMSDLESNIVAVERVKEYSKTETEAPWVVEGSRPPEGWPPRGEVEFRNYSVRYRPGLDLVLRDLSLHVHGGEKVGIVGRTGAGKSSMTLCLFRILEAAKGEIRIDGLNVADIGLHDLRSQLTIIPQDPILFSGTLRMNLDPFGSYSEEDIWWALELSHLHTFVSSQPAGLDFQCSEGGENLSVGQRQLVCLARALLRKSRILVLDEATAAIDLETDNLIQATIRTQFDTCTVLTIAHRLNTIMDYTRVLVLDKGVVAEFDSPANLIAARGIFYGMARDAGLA

Structure (SMILES) | Retention_time [2] | ED50 (Rattus norvegicus) | Activity [6] | inhibition (INH) [8] | inhibition (INH) [9] | inhibition (INH) [10] | Activity [12] | Activity [13] | inhibition (INH) [14] | further results
CCN(CC)S(=O)(=O)NC(=NC)N1CC(c2ccccc2)C(c2ccc(Cl)cc2)=N1 (configuration not stated) | 4.2 min | 0.2 mg/kg |  |  |  |  |  |  |  | Activity [1]: 543%; inhibition (INH) [3]: Active; inhibition (INH) [4]: Not Active
CN=C(NS(=O)(=O)N1CCCC1)N1CC(c2ccccc2)C(c2ccc(Cl)cc2)=N1 (configuration not stated) | 3.5 min | 0.7 mg/kg | 543% |  |  |  |  |  |  | inhibition (INH) [5]: Active; inhibition (INH) [7]: Active
CN/C(=N\S(=O)(=O)N1CCCCCC1)N1CC(c2ccccc2)C(c2ccc(Cl)cc2)=N1 (configuration not stated) | 4.8 min | 0.1 mg/kg |  | Not Active | Not Active | Active | 256% | 349% | Active | inhibition (INH) ([11]; human, hek293): Active
CNC(=NS(=O)(=O)N1CCCCCCC1)N1CC(c2ccccc2)C(c2ccc(Cl)cc2)=N1 (configuration not stated) | 5.4 min |  |  | Not Active | Not Active |  | 256% | 349% |  | 
CCN(C)S(=O)(=O)NC(=NC)N1CC(c2ccccc2)C(c2ccc(Cl)cc2)=N1 (configuration not stated) | 3.8 min |  | 543% |  |  | Active |  |  | Active | inhibition (INH) [15]: Active; inhibition at 5 min, 12 µM (MRP4 (ABCC4)): -72%; Ki [11]: 7 µM; inhibition at 5 min, 12 µM (MRP1 (ABCC1)): -34%
